Assays:
Plasmodium falciparum [1] = assay: In vitro antimalarial activity against Plasmodium falciparum FG4; type: functional, organism-based
In short: (§1)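 Young trophozoite-stage P. falciparum cultures were exposed to drug at 0.001–10 μg/mL for 48 h, in triplicate. [³H]hypoxanthine uptake by schizonts was measured by scintillation counting, with drug-free cultures as controls. IC50 was taken from the regression line through mean dpm between maximum and minimum values, and given as mean and SD over n experiments.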

Plasmodium falciparum [2] = assay: In vitro antimalarial activity against Plasmodium falciparum FCM17 parasite; type: functional, organism-based; in short: as §1
Plasmodium falciparum [3] = assay: In vitro antimalarial activity against Plasmodium falciparum FCM6; type: functional, organism-based; in short: as §1
Plasmodium falciparum [4] = assay: In vitro antimalarial activity against Plasmodium falciparum FG1; type: functional, organism-based; in short: as §1
Plasmodium falciparum [5] = assay: In vitro antimalarial activity against Plasmodium falciparum FG3; type: functional, organism-based; in short: as §1
[6] = Compound was tested antimalarial activity in mice (Mus musculus), infected with Plasmodium berghei N., activity is expressed as the mortality rate at a concentration of 1 mg/kg. in experiment 1; 5 out of 5; type: ADME, organism-based; parameters: dose 1 mg/kg; details: in vivo
Plasmodium falciparum [7] = assay: In vitro antimalarial activity against Plasmodium falciparum FG2 parasite; type: functional, organism-based; in short: as §1
[8] = Compound was tested antimalarial activity in mice (Mus musculus), infected with Plasmodium berghei N., activity is expressed as the mortality rate at a concentration of 10 mg/kg. in experiment 1; 0 out of 5; type: ADME, organism-based; parameters: dose 10 mg/kg; details: in vivo
Plasmodium falciparum [9] = assay: In vitro antimalarial activity against Plasmodium falciparum SGE2; type: functional, organism-based; in short: as §1
Mus musculus [10] = assay: Compound was tested for the antimalarial activity in mice (Mus musculus), infected with Plasmodium yoelii NS., activity is expressed as the percent of parasitaemia observed in mice (Mus musculus) at end of 4-day test at a concentration of 10 mg/kg in experiment 2; type: functional, organism-based; parameters: dose 10 mg/kg
In short: (§2)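 4-day suppressive test in female Swiss mice (25 g), infected at day 0 with 10⁷ parasitized RBC from a donor at 20–30% parasitemia. Drug given subcutaneously in PBS once daily, days 0–3; dose in chloroquine base equivalents. Controls received PBS. Parasitemia was counted on 1000 RBC in Giemsa-stained thin films at day 4 and expressed as percent of control-mouse parasitemia.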

Mus musculus [11] = assay: Compound was tested for the antimalarial activity in mice (Mus musculus), infected with Plasmodium berghei N., activity is expressed as the percent of parasitaemia observed in mice (Mus musculus) at end of 4-day test at a concentration of 1 mg/kg in experiment 2; type: functional, organism-based; parameters: dose 1 mg/kg; in short: as §2
Mus musculus [12] = assay: Compound was tested for the antimalarial activity in mice (Mus musculus), infected with Plasmodium berghei N., activity is expressed as the percent of parasitaemia observed in mice (Mus musculus) at end of 4-day test at a concentration of 10 mg/kg in experiment 1; type: functional, organism-based; parameters: dose 10 mg/kg; in short: as §2
Mus musculus [13] = assay: Compound was tested for the antimalarial activity in mice (Mus musculus), infected with Plasmodium berghei N., activity is expressed as the percent of parasitaemia observed in mice (Mus musculus) at end of 4 day test at a concentration of 1 mg/kg in experiment 1; type: functional, organism-based; parameters: dose 1 mg/kg; in short: as §2
Mus musculus [14] = assay: Compound was tested for the antimalarial activity in mice (Mus musculus), infected with Plasmodium berghei N., activity is expressed as the percent of parasitaemia observed in mice (Mus musculus) at end of 4 day test at a concentration of 10 mg/kg in experiment 2; type: functional, organism-based; parameters: dose 10 mg/kg; in short: as §2
Mus musculus [15] = assay: Compound was tested for the antimalarial activity in mice (Mus musculus), infected with Plasmodium yoelii NS., activity is expressed as the percent of parasitaemia observed in mice (Mus musculus) at end of 4-day test at a concentration of 1 mg/kg in experiment 2; type: functional, organism-based; parameters: dose 1 mg/kg; in short: as §2
Mus musculus [16] = assay: Compound was tested for the antimalarial activity in mice (Mus musculus), infected with Plasmodium yoelii NS., activity is expressed as the percent of parasitaemia observed in mice (Mus musculus) at end of 4-day test at a concentration of 10 mg/kg in experiment 1; type: functional, organism-based; parameters: dose 10 mg/kg; in short: as §2
Mus musculus [17] = assay: Compound was tested for the antimalarial activity in mice (Mus musculus), infected with Plasmodium yoelii NS., activity is expressed as the percent of parasitaemia observed in mice (Mus musculus) at end of 4-day test at a concentration of 1 mg/kg in experiment 1; type: functional, organism-based; parameters: dose 1 mg/kg; in short: as §2
Mus musculus [18] = assay: Antimalarial activity in mice (Mus musculus), infected with Plasmodium yoelii NS. activity is expressed as the percent of parasitaemia observed in mice (Mus musculus) at end of 4-day test at a concentration of 10 mg/kg in experiment 2; type: functional; in short: as §2
Mus musculus [19] = assay: Antimalarial activity in mice (Mus musculus), infected with Plasmodium berghei N. activity is expressed as the percent of parasitaemia observed in mice (Mus musculus) at end of 4-day test at a concentration of 1 mg/kg in experiment 2; type: functional; in short: as §2
Mus musculus [20] = assay: Antimalarial activity in mice (Mus musculus), infected with Plasmodium yoelii NS., activity is expressed as the percent of parasitaemia observed in mice (Mus musculus) at end of 4 day test at a concentration of 1 mg/kg in experiment 2; type: functional; in short: as §2
Mus musculus [21] = assay: Antimalarial activity in mice (Mus musculus), infected with Plasmodium yoelii NS., activity is expressed as the percent of parasitaemia observed in mice (Mus musculus) at end of 4-day test at a concentration of 10 mg/kg in experiment 1; type: functional; in short: as §2
Mus musculus [22] = assay: Antimalarial activity in mice (Mus musculus), infected with Plasmodium yoelii NS. activity is expressed as the percent of parasitaemia observed in mice (Mus musculus) at end of 4-day test at a concentration of 1 mg/kg in experiment 1; type: functional; in short: as §2
Mus musculus [23] = assay: Antimalarial activity in mice (Mus musculus), infected with Plasmodium berghei N. activity is expressed as the percent of parasitaemia observed in mice (Mus musculus) at end of 4-day test at a concentration of 10 mg/kg in experiment 1; type: functional; in short: as §2
Mus musculus [24] = assay: Antimalarial activity in mice (Mus musculus), infected with Plasmodium berghei N. activity is expressed as the percent of parasitaemia observed in mice (Mus musculus) at end of 4-day test at a concentration of 1 mg/kg in experiment 1; type: functional; in short: as §2
Mus musculus [25] = assay: Antimalarial activity in mice (Mus musculus), infected with Plasmodium berghei N. activity is expressed as the percent of parasitaemia observed in mice (Mus musculus) at end of 4-day test at a concentration of 10 mg/kg in experiment 2; type: functional; in short: as §2

Work on “7-Chloro-4-[[[2-[(N,N-methyl amino)]ferrocenyl]methyl]amino]quinoline; bis-(2,3-Dihydroxy-succinic acid) [listing 1 of 2 here]” yielded an IC50 (Plasmodium falciparum [1]) of 0.057 µg/mL, an IC50 (Plasmodium falciparum [2]) of 0.177 µg/mL and an IC50 (Plasmodium falciparum [3]) of 0.061 µg/mL. It also gave an IC50 (Plasmodium falciparum [4]) of 0.067 µg/mL, an IC50 (Plasmodium falciparum [5]) of 0.095 µg/mL and a Mortality [6] of 5. It also gave an IC50 (Plasmodium falciparum [7]) of 0.059 µg/mL, a Mortality [8] of 0 and an IC50 (Plasmodium falciparum [9]) of 0.16 µg/mL.
With “7-Chloro-4-[[[2-[(N,N-methyl amino)]ferrocenyl]methyl]amino]quinoline; bis-(2,3-Dihydroxy-succinic acid) [listing 2 of 2 here]” the Parasitemia (Mus musculus [10]) was 0%, the Parasitemia (Mus musculus [11]) was 75.8% and the Parasitemia (Mus musculus [12]) was 0%. It also gave a Parasitemia (Mus musculus [13]) of 75.5%, a Parasitemia (Mus musculus [14]) of 0% and a Parasitemia (Mus musculus [15]) of 109%. The Parasitemia (Mus musculus [16]) was 0.3% and the Parasitemia (Mus musculus [17]) was 125%.
CCN(CC)CCCC(C)Nc1ccnc2cc(Cl)ccc12 (stereo not given) [CHLOROQUINE] gave a Parasitemia (Mus musculus [18]) of 0%, a Parasitemia (Mus musculus [19]) of 60.1% and a Parasitemia (Mus musculus [20]) of 76.6%. The Parasitemia (Mus musculus [21]) was 0%, the Parasitemia (Mus musculus [22]) was 64.7% and the Parasitemia (Mus musculus [23]) was 2.08%. For the same compound, the Parasitemia (Mus musculus [24]) was 69.2% and the Parasitemia (Mus musculus [25]) was 0.59%.

Source: ChEMBL document CHEMBL1130229, “Synthesis and antimalarial activity in vitro and in vivo of a new ferrocene-chloroquine analogue” (J Med Chem, 1997)
